Source: PubChem BioAssay (Sanford-Burnham Center for Chemical Genomics)
This is a sample that favours compounds with a hit; in the whole collection about 2.3% have one here.
NadD inh: NadD (S. aureus) enzyme inhibition | purified NadD enzyme, colorimetric absorbance read-out | inhibition, % at 20 µM | 0.78% of 360,000 active | AID 602399; in the data active = inhibition above about 26%
LMPTP inh: blocks human LMPTP phosphatase; P24666; recombinant LMPTP-A, OMFP fluorogenic substrate, fluorescence intensity; inhibition, % at 20 µM; 0.22% of 360,000 active;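 active = compounds that cut the enzyme signal by at least half of the control window in the single-dose screen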;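 note: plate controls were DMSO wells with enzyme plus substrate for no effect and substrate without enzyme for full effect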
Target sequence (P24666 whole entry, looked up): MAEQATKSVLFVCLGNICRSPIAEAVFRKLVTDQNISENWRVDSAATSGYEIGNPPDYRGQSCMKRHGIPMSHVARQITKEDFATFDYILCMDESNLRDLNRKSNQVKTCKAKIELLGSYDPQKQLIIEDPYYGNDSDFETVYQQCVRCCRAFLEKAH
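Buffer or medium: Bis-Tris pH 6.0, DTT, detergent; Assay system: LMPTP-A enzyme; Quantity: 0.625 nM enzyme; Detection: endpoint fluorescence intensity; Times: 50 min dark incubation at room temperature; Controls: substrate-only low control, DMSO enzyme-plus-substrate high control; Doses: single 20 µM dose; Read-out: percent inhibition versus substrate-only and uninhibited controls; Reagent: 400 µM OMFP.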
DNMT1 inh: DNMT1 (human) enzyme inhibition; P26358; inhibition (reported as % activation of signal), % at 10 µM; DNMT1 molecular beacon, Hinp1I cleavage, fluorescence; 0.83% of 360,000 active; in the data active = inhibition above about 50%
STEP inh: STEP (human) phosphatase inhibition; recombinant STEP, OMFP fluorogenic substrate, fluorescence; inhibition, % at 20 µM; 0.25% of 360,000 active;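 active = inhibition at 20 µM, scaled per plate between control wells, above about 37%, limit read from the data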;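 note: 0% = DMSO with enzyme and substrate and 100% = substrate only without enzyme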
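Material: STEP (striatal-enriched tyrosine phosphatase) enzyme, cell-free | Medium: 50 mM Bis-Tris pH 6.0 with 2.5 mM DTT and 0.005% Tween 20 | Read-out: Percent inhibition scaled to no-enzyme and uninhibited-enzyme controls, plate-pattern corrected | Signal: Fluorescence read at 480 nm ex / 540 nm em | Times: 20 min reaction, room temperature, in the dark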
SUMO1-SIM PPI: SUMO1-SIM interaction modulation; SUMO1 binding to a labelled peptide, TR-FRET, 1 h; inhibition, % at 20 µM; AID 602429; 0.33% of 360,000 active; P63165; in the data active = inhibition above about 37%
Target sequence (P63165 whole entry, looked up): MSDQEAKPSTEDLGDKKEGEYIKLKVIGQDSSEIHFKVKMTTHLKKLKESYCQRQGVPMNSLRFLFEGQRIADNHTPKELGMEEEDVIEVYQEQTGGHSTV
Scp-1 inhibitor: inhibitors of human Scp-1 phosphatase. inhibition, % at 20 µM. Recombinant Scp1, phosphopeptide, malachite green phosphate absorbance. Q9GZU7. 0.88% of 340,000 active;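 active = inhibition above about 50% at 20 µM, limit read from the data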;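 note: plate controls were DMSO wells with enzyme for no effect and wells lacking enzyme for full effect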
Target sequence (Q9GZU7 76-261 limits assumed): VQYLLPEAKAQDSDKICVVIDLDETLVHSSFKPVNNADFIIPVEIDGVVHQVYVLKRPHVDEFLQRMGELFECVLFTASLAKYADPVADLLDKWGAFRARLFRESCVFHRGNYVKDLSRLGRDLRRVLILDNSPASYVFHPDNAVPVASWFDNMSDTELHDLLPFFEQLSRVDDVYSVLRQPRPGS
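Test system – truncated SCP-1 phosphatase (76-261aa) · Reagent – Phosphorylated 17-residue peptide substrate · Incubation – 45 min room-temperature reaction, 5 min colour, 30 min stabiliser · Detection – colorimetric phosphate reagent with accelerator and stabiliser, absorbance at 630 nm · Measure – % inhibition at 20 µM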
The depositor's hits bear a star; / = no result given; ! = not active in a repeat.

SMILES | NadD inh | LMPTP inh | DNMT1 inh | STEP inh | SUMO1-SIM PPI | Scp-1 inhibitor
Cc1ccc(/C=C2\C(=O)NC(=S)N(c3ccccc3F)C2=O)s1 | 16 | 1 | 0 | 4 | 9 | -4
CCn1nc(/C=C/c2ccccc2)nc2c(=O)n(C)c(=O)nc1-2 | 1 | 62* | 108* | 69* | 35 | -9
N#Cc1ccc(CN2Cc3ccccc3-n3nncc3C2)cc1 | -8 | 0 | -5 | -3 | -4 | /
O=C1NC(=O)N(Cc2ccco2)C(=O)/C1=C/c1ccc(-c2cccc([N+](=O)[O-])c2)o1 | 67* | 42 | 98* | 39 | 38* | 82*
CN(C)[C@@H]1C(=O)C(C(N)=O)=C(O)[C@@]2(O)C(=O)C3=C(O)c4c(O)cccc4[C@@](C)(O)C3C[C@@H]12 (stereo not given in full) | 5 | 41 | 84* | 10 | 37* | 1
COc1cc(/C=C/C(=O)c2c(O)n(CCc3ccccc3)c(=O)[nH]c2=O)ccc1O | 21 | 2 | -3 | -7 | 13 | -17
CN1CCC(OC(=O)Cc2ccccc2)CC1 | 2 | -1 | 0 | -2 | -3 | -7
O=C(O)CCn1cc(C=C2C(=O)NC(=S)NC2=O)c(-c2ccccc2)n1 | 2 | -3 | 3 | 5 | 7 | 21
O=C1NC(=O)N(c2cccc(Cl)c2)C(=O)/C1=C\c1ccc(Sc2nc3ccccc3[nH]2)o1 | 65* | 8 | 24 | -3 | 32 | 9
CCOc1ccc(-n2c(-c3cccs3)nc3ccccc3c2=O)cc1 | 1 | 2 | -1 | -1 | -10 | -2
CC1=NCCc2c1[nH]c1cc(O)ccc21 | 4 | 2 | 163* | -3 | -41 | -11
O=C1NC(=O)N(c2ccccc2)C(=O)/C1=C/c1ccc(Sc2ccccc2)o1 | 37* | 1 | 22 | 3 | 10 | 4
COc1cccc(N2C(=O)NC(=O)/C(=C/c3ccc([N+](=O)[O-])s3)C2=O)c1 | 10 | 8 | 33 | 3 | 47* | 12
CN(C)C(=O)OCc1n(C)cc[n+]1C | -4 | -1 | 2 | -2 | 11 | -6
CN(C)[C@@H]1C(=O)C(C(N)=O)=C(O)[C@@]2(O)C(=O)C3=C(O)c4c(O)cccc4[C@@](C)(O)[C@H]3[C@H](O)[C@@H]12 | 38*! | 66* | 97* | 34 | 70* | 65*
C[C@H]1OC[C@@H](C[N+](C)(C)C)O1 | 15 | -3 | -29 | 1 | 1 | 101*
O=C(O)c1cccc2c1NC(C(=O)O)C1CC(Sc3ccccc3[N+](=O)[O-])C(Cl)C21 (stereo not given) | 14 | 79* | 104* | 98* | 88* | 56*
CC[n+]1c(/C=C/C=C/c2ccc(N(C)C)cc2)sc2ccccc21 | -9 | 90* | -20 | 21 | -59 | -7
Fc1cccc(F)c1-c1nc(-c2ccc(Cl)cc2)no1 | -9 | 3 | -1 | -1 | 2 | -13
O=C(O)COc1cc(Cl)c(Cl)cc1Cl | -1 | -3 | 5 | 0 | 5 | /
COc1ccc(CN2C(=O)NC(=O)/C(=C/c3ccc([N+](=O)[O-])s3)C2=O)cc1 | 45* | 35 | 51* | 9 | 65* | 14
CC(C)OC(=O)c1c(N)n(CC2CCCO2)c2nc3ccccc3nc12 (stereo not given) | 9 | 3 | -16 | 2 | 42* | -9
COc1ccccc1-n1c(-c2ccccc2Cl)nc2ccccc2c1=O | -2 | 1 | -1 | -1 | 2 | -13
c1ccc2c(c1)[IH]c1ccccc1-2 | -4 | 12 | 53* | 1 | -1 | 8
O=C1NC(=O)N(Cc2ccc(F)cc2)C(=O)/C1=C\c1ccc([N+](=O)[O-])s1 | 37* | 27 | 49 | 6 | 58* | 5
CCn1nc(-c2cccs2)nc2c(=O)n(C)c(=O)nc1-2 | 2 | 63* | 119* | 65* | 24 | -7
C[C@]12CCC3C(CC[C@H]4C[C@@H](O)CC[C@]34C)C1C[C@@H](N)[C@@H]2O (stereo not given in full) | -5 | 1 | 4 | 0 | 3 | 3
CC1=C2C3OC(=O)C(C)C3CC[C@@]2(C)C=CC1=O (stereo not given in full) | -1 | -1 | 2 | -2 | 1 | -9
CC(C)(C)C(=O)N1Cc2ccccc2-n2nncc2C1 | -1 | -2 | 7 | 1 | -1 | 0
